Bioassay records as filed in PubChem.
Most compounds without a hit are left out; they make up all but 4.5% or so of the library.
TAAR1 antag: human TAAR1 antagonists, primary screen, Fluo-8 calcium fluorescence, CHO RD-HGA16 cells; Trace amine-associated receptor 1 (Homo sapiens), Q96RJ0; antagonist; inhibition, % at 3 µM; hit rate 1.5% among 360,000;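 active means inhibition above a per-plate cutoff, the mean inhibition of test compounds on that plate plus 3 SD, cut at about 49% in these data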;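 further: 0% = DMSO plus EC80 beta-PEA response and 100% = DMSO alone without agonist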
Target sequence (Q96RJ0 whole entry, looked up): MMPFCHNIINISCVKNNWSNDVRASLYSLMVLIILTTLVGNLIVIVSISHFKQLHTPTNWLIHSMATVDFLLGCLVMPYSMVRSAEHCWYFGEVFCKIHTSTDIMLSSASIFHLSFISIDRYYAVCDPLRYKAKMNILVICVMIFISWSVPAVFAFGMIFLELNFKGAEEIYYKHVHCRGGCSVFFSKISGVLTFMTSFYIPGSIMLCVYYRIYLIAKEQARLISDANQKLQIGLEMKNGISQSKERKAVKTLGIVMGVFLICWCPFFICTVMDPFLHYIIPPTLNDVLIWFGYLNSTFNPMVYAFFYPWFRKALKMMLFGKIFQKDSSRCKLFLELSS
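Material: CHO RD-HGA16 cells bearing hTAAR1; compound dosing: one-point dosing, 3 µM nominal final; schedule: dye loading 75 min at 37 °C, then 30 min room temperature; measured by: calcium fluorescence with Fluo-8; control set: vehicle and agonist controls; replication: n of 1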
OX1R antag-1: OX1R (HCRTR1) antagonists, primary screen, fluorescence, CHO/OX1R cells, Fluo-8 calcium, orexin A; Fluo-8 calcium fluorescence; inhibition, % at 5 µM; hit rate 0.43% among 330,000; Orexin/Hypocretin receptor type 1 (Homo sapiens), O43613;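 active means inhibition above its plate's threshold, mean inhibition of all tested compounds on the plate plus 3 SD, cut at about 37% in these data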;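 further: 0% = orexin A challenge wells and 100% = SB-334867-A antagonist wells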
GPR7 antag: GPR7 receptor antagonists, primary screen, cell-based, fluorescence, single concentration; GPR7-expressing cells, fluorescence antagonist assay; inhibition, % at 4.4 µM; hit rate 1.1% among 290,000; AID 1861, 2009; in the data active means inhibition above about 16%, passing the limit was not always enough;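 further: cells stimulated with the agonist NPW; 0% = agonist with vehicle and 100% = vehicle without agonist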
Target sequence (P48145 whole entry, looked up): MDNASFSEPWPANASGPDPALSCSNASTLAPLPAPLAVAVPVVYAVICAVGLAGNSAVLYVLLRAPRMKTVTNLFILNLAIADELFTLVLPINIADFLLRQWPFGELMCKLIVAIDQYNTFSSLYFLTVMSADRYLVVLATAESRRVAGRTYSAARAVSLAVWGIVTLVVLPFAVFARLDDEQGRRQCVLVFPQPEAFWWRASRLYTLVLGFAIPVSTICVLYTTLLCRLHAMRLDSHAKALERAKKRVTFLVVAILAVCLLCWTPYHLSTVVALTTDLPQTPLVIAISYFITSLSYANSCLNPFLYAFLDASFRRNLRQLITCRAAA
OX1R antag-2: antagonists of human orexin 1 receptor (OX1R); Orexin/Hypocretin receptor type 1 (Homo sapiens), O43613; inhibition, % at 6.6 µM; AID 485270, 2010; OX1R-expressing cells, FRET antagonist read-out; hit rate 1.8% among 330,000; in the data active means inhibition mostly above about 38%, no sharp cut-off; inactive means mostly below about 40%;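 further: 0% = agonist challenge alone and 100% = reference antagonist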
CHO parental Ca: ATP-evoked calcium signal inhibitors, parental CHO, primary screen, counter-screen for OX1R antagonist project, cell-based, fluorescence, Fluo-8 calcium dye; parental CHO-K1, ATP-induced calcium, Fluo-8 fluorescence; inhibition, % at 5.6 µM; AID 463079, 2010; hit rate 0.63% among 330,000;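 active means inhibition above that plate's mean sample inhibition plus 3 SD, cut at about 26% in these data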;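 further: 0% = ATP-challenged DMSO wells and 100% = DMSO wells without ATP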
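Material – parental CHO cells · Reagent – ATP stimulus · Compound – single nominal dose of 5.6 µM per compound · Detection – Fluo-8 fluorescence · Read-out basis – percent inhibition of calcium signal · Controls – ATP-challenged DMSO wells low, unchallenged DMSO wells high · Repeats – no replicates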
TAAR1 ag: human TAAR1 agonists, primary screen, Fluo-8 calcium fluorescence, CHO RD-HGA16 cells | vehicle wells 0%, saturating PEA agonist 100% | hit rate 0.99% among 360,000 | Trace amine-associated receptor 1 (Homo sapiens), Q96RJ0 | activation, % at 3 µM;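 active means activation above the mean activation of all test compounds in the run plus 3 SD, cut at about 38% in these data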
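Test system: RD-HGA16 (CHO) cells co-expressing Gα16 and hTAAR1; dosing: one-point dosing at 3 µM (nominal); timing: 17-24 h seeding, 75 min 37 °C dye, 30 min RT; signal: kinetic Fluo-8 calcium fluorescence; read-out basis: % activation relative to PEA EC100 response; controls: DMSO and PEA EC100; replicates: n 1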
* marks the source's active call; other numbers are inactive results.

Screening O=P(C(=NCCO)NO)(N1CCOCC1)N1CCOCC1 returned TAAR1 antag -6, OX1R antag-1 -9, GPR7 antag -9, OX1R antag-2 -13, CHO parental Ca -6 and TAAR1 ag 8.
`Cc1ccc(SCc2c(C(=O)N/N=C/c3ccncc3)nnn2-c2nonc2N)cc1` gave TAAR1 antag 50*, OX1R antag-1 -11, GPR7 antag -3, OX1R antag-2 -4, CHO parental Ca -7 and TAAR1 ag 12.
Screening O=C(NCc1cc(Cl)cc(Cl)c1)c1csc(COCCO)n1 returned TAAR1 antag -16 and TAAR1 ag 6.
Screening CC(C)CCSc1cc(NCCO)c([N+](=O)[O-])c2nonc12 returned TAAR1 antag -16, OX1R antag-1 -21, GPR7 antag 2, OX1R antag-2 54, CHO parental Ca -8 and TAAR1 ag 5.
Screening O=C(Nc1ccc(Oc2ccc(Cl)cc2)c(Cl)c1)c1cc(I)cc(I)c1O returned TAAR1 antag 11, OX1R antag-1 5, GPR7 antag -2, OX1R antag-2 49*, CHO parental Ca 2 and TAAR1 ag 2.
`C[C@H](CO)N1C[C@H](C)[C@H](CN(C)C(=O)Nc2ccc(F)cc2)OCc2cnnn2CCCC1=O` gave TAAR1 antag -11 and TAAR1 ag 2.
For O=C1N=C(N2CCCCC2)S/C1=C\c1ccncc1 the results were TAAR1 antag 10, OX1R antag-1 -1, GPR7 antag -15, OX1R antag-2 45*, CHO parental Ca -2 and TAAR1 ag 0.
Cc1ccc(S(=O)(=O)/N=C(/Nc2ccc([N+](=O)[O-])cc2[N+](=O)[O-])c2ccccc2)cc1 was read as TAAR1 antag 0, OX1R antag-1 13, OX1R antag-2 52*, CHO parental Ca 13 and TAAR1 ag 0.
Screening O=c1c2ccccc2oc2ccccc12 returned TAAR1 antag -11 and TAAR1 ag -1.
Screening CCCCCCC(=O)NNC(=O)c1c(O)c2ccccc2n(CC)c1=O returned TAAR1 antag 0, OX1R antag-1 -37, GPR7 antag 7, OX1R antag-2 22, CHO parental Ca -26 and TAAR1 ag 21.
Screening CCOC(=O)C1=C(CSc2nc3ccccc3s2)NC(=O)NC1c1cc(C)ccc1C (configuration not stated) returned TAAR1 antag 1, OX1R antag-1 27, GPR7 antag -4, OX1R antag-2 49*, CHO parental Ca -29 and TAAR1 ag -1.
For COc1ccc(/C=N/Nc2ncnc(Cl)c2N)cc1OC the results were TAAR1 antag 2, OX1R antag-1 -4, GPR7 antag -8, OX1R antag-2 56*, CHO parental Ca -3 and TAAR1 ag 0.
Screening CCN1CCN(c2nc3ccccc3nc2NS(=O)(=O)c2ccc(NC(C)=O)cc2)CC1 returned TAAR1 antag -25, OX1R antag-1 -4, GPR7 antag -16, OX1R antag-2 13, CHO parental Ca 11 and TAAR1 ag 2.
`CCN1CCN(C(=O)c2cc(COc3ccc4ncccc4c3)on2)CC1` gave TAAR1 antag 8, OX1R antag-1 10, GPR7 antag -3, OX1R antag-2 47, CHO parental Ca 20 and TAAR1 ag 5.
Screening Cc1ccc(C(=O)CSc2nc3ccccc3c(=O)[nH]2)cc1C returned TAAR1 antag 20, OX1R antag-1 -8, GPR7 antag -9, OX1R antag-2 48*, CHO parental Ca -29 and TAAR1 ag 3.
COc1cc(OC)cc(C(=O)NCc2cc(C)nc3ccccc23)c1 was read as TAAR1 antag 11, OX1R antag-1 13, GPR7 antag -18, OX1R antag-2 63*, CHO parental Ca -24 and TAAR1 ag 9.
Clc1ccc2nc(-c3cccc(SC4CCCCC4)c3)c(NCc3ccccc3)n2c1 was read as TAAR1 antag 29, OX1R antag-1 -24, OX1R antag-2 25, CHO parental Ca -30 and TAAR1 ag 1.
For COc1ccc(CCn2c(=N)c(C(=O)NCCN3CCOCC3)cc3c(=O)n4ccccc4nc32)cc1OC the results were TAAR1 antag -10, OX1R antag-1 -7, GPR7 antag -2, OX1R antag-2 50*, CHO parental Ca -3 and TAAR1 ag 2.
`O=C(Nc1ccccc1F)c1ccc(-c2cccc([N+](=O)[O-])c2)o1` gave TAAR1 antag -9, OX1R antag-1 -22, GPR7 antag -3, OX1R antag-2 64*, CHO parental Ca -11 and TAAR1 ag -3.
Oc1ccccc1-c1cc(-c2cccc(F)c2)n[nH]1 was read as TAAR1 antag -1, OX1R antag-1 -4, GPR7 antag 1, OX1R antag-2 41*, CHO parental Ca 11 and TAAR1 ag 12.
`CCN1C(=O)/C(=C/N2CCc3ccccc32)SC1=S` gave OX1R antag-1 -10, GPR7 antag 11, OX1R antag-2 3 and CHO parental Ca -11.
C=Cc1ccc(N=Cc2c(O)ccc3ccccc23)cc1 was read as TAAR1 antag -12, OX1R antag-1 -37, GPR7 antag 5, OX1R antag-2 4, CHO parental Ca -16 and TAAR1 ag 4.
O=C(O)c1cccc2c1C(=O)c1ccc(-c3ccc(F)cc3OCc3ccccc3)cc1S2(=O)=O was read as OX1R antag-1 -17, OX1R antag-2 0 and CHO parental Ca -15.
Screening CN(N=Cc1ccc2c(c1)OCO2)C(=O)c1ccccc1N returned TAAR1 antag 3 and TAAR1 ag 0.
For CCCc1nc2c(C)cc(Br)cn2c1Cc1ccccc1OC the results were TAAR1 antag -16 and TAAR1 ag 2.
For O=C1C=C(Nc2ccccc2O)c2ccccc2C1=O the results were TAAR1 antag -7, OX1R antag-1 -3, GPR7 antag 3, OX1R antag-2 58*, CHO parental Ca -9 and TAAR1 ag 2.
